# Measurements of several laboratories.
# Each line is one published result; the experiments were not run side by side.
# Target: Tyrosine-protein kinase SYK (SYK, Homo sapiens, UniProt P43405)
SMILES,observed,technique,tested at,remaining binding
CCN1CCN(Cc2ccc(C(=O)Nc3ccc(C)c(Oc4ccc5c(c4)CC(=O)N5)c3)cc2C(F)(F)F)CC1,binding,competition with immobilised ligand,1 µM,100%
O=C(c1ccc(Nc2ncc(Cl)c(-c3ccc(Cl)s3)n2)cc1)N1CCC(N2CCCC2)CC1,binding,competition with immobilised ligand,1 µM,43%
CN(c1nccc(-c2cnn3ncccc23)n1)C1CC1,binding,,1 µM,100%
COc1ccc2c(c1)O[C@H](c1ccc(OC)c(OC)c1)C[C@@H]2NC(=O)C1(c2ccc3c(c2)OC(F)(F)O3)CC1,cell-free assay,competition with immobilised ligand,1 µM,100%
CN(C)c1nccc(-c2cnn3ncccc23)n1,binding,,1 µM,100%
CN(C)c1ncnc(-c2ccc3nc(Nc4cc(CN5CCN(C(=O)CC(F)(F)F)CC5)ccn4)[nH]c3c2)c1Cl,cell-free assay,competition with immobilised ligand,1 µM,96%
CNC(=O)[C@@H]1CC[C@@H](n2c(-c3ccc4cnccc4c3)nc3ccc(C(=O)NCc4cccc(C(N)=O)c4)cc32)C1,binding,competition with immobilised ligand,1 µM,99%
CC1CCCN1c1nccc(-c2cnn3ncccc23)n1 (centres unmarked),binding,,1 µM,100%
O=C(NCC1CCOCC1)c1n[nH]cc1NC(=O)c1c(F)cccc1F,binding,competition with immobilised ligand,1 µM,100%
C[C@@H]1CCN(c2nccc(-c3cnn4ncccc34)n2)C1,binding,,1 µM,84%
O=C(NCCCN1CCOCC1)c1ccc(Nc2nccc(-c3cc4ccccc4s3)n2)cc1,binding,competition with immobilised ligand,1 µM,17%
N[C@H]1CCN(c2nccc(-c3cnn4ncccc34)n2)C1,binding,,1 µM,81%
CCc1ccccc1C(=O)Nc1n[nH]c2c(C)c(F)c(C3C(C#N)=C(C)N(C)C(C)=C3C#N)cc12,cell-free assay,competition with immobilised ligand,1 µM,100%
CN(C)c1ncc(F)c(-c2cnn3ncccc23)n1,binding,,1 µM,76%
N#CC1(c2ccccn2)CCN(Cc2cc(C(=O)N3CCCC3)c(=O)n3ccccc23)CC1,cell-free assay,competition with immobilised ligand,1 µM,92%
COc1cnc(Nc2cccc(S(N)(=O)=O)c2)nc1N1CCN(c2ccccc2)CC1,binding,competition with immobilised ligand,1 µM,86%
Cc1cc(NC(=O)c2cccc(S(F)(F)(F)(F)F)c2)cc(-n2ccn3nc(-c4cccnc4)cc23)c1,cell-free assay,competition with immobilised ligand,1 µM,95.5%
O=C(c1ccc(Nc2ncc(Cl)c(-c3cc4ccccc4s3)n2)cc1)N1CCC(N2CCCC2)CC1,binding,competition with immobilised ligand,1 µM,8.6%
CO[C@H]1CC[C@H](CNc2ccc(S(=O)(=O)NC(=O)c3ccc(N4CCN(CC5=C(c6ccc(Cl)cc6)CC(C)(C)CC5)CC4)cc3Oc3cnc4[nH]ccc4c3)cc2[N+](=O)[O-])CC1,cell-free assay,competition with immobilised ligand,1 µM,62%
FC(F)(F)Oc1cccc(-c2cnc3ccc(-c4ccncc4)nn23)c1,binding,competition with immobilised ligand,5 µM,64%
